Data taken from ChEMBL document CHEMBL1123730, “Synthesis and pharmacological evaluation of a new class of 2-(2-aminothiazol-4-yl)-2-hydrazonoacetamido cephalosporins” (J Med Chem, 1987).
Converted amounts (≈) assume the structure as drawn.

Columns and labels:
[1] = Distribution (50 mg/kg) was determined in kidney 15 min after intravenous administration; assay type: ADME, organism-based; settings: read-out: Tissue distribution
How it was run: (§1)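 Wistar rats (200-250 g, groups of five) given 50 mg/kg in sterile water iv or im; killed at set times, lung, liver and kidney homogenized in 0.1 M pH 7.3 phosphate buffer (tissue:buffer 1:5). Drug assayed by agar diffusion on Nutrient Agar with E. coli ATCC 10536 (37 °C, 18 h); standards in phosphate buffer; detection limit 0.5 μg/mL; mean ± SEM.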

[2] = Distribution (50 mg/kg) was determined in kidney 5 min after intramuscular administration; assay type: ADME, organism-based; settings: im, read-out: Tissue distribution; how it was run: as §1
[3] = Distribution (50 mg/kg) was determined in kidney 60 min after intramuscular administration; assay type: ADME, organism-based; settings: im, read-out: Tissue distribution; how it was run: as §1
[4] = Distribution (50 mg/kg) was determined in liver 120 min after intramuscular administration; assay type: ADME, organism-based; settings: im, read-out: Tissue distribution; how it was run: as §1
[5] = Distribution (50 mg/kg) was determined in liver 30 min after intravenous administration; assay type: ADME, organism-based; settings: read-out: Tissue distribution; how it was run: as §1
[6] = Distribution (50 mg/kg) was determined in liver 5 min after intramuscular administration; assay type: ADME, organism-based; settings: in vivo, im; how it was run: as §1
[7] = Distribution (50 mg/kg) was determined in liver 60 min after intramuscular administration; assay type: ADME, organism-based; settings: im, read-out: Tissue distribution; how it was run: as §1
[8] = Distribution (50 mg/kg) was determined in lung 120 min after intramuscular administration; assay type: ADME, organism-based; settings: im, read-out: Tissue distribution; how it was run: as §1
[9] = Distribution (50 mg/kg) was determined in lung 120 min after intravenous administration; assay type: ADME, organism-based; settings: in vivo, 2 h; how it was run: as §1
[10] = Distribution (50 mg/kg) was determined in lung 15 min after intramuscular administration; assay type: ADME, organism-based; settings: im, read-out: Tissue distribution; how it was run: as §1
[11] = Distribution (50 mg/kg) was determined in lung 15 min after intravenous administration; assay type: ADME, organism-based; settings: read-out: Tissue distribution; how it was run: as §1
[12] = Distribution (50 mg/kg) was determined in lung 5 min after intravenous administration; assay type: ADME, organism-based; settings: read-out: Tissue distribution; how it was run: as §1
[13] = Distribution (50 mg/kg) was determined in lung 60 min after intramuscular administration; assay type: ADME, organism-based; settings: im, read-out: Tissue distribution; how it was run: as §1
[14] = Serum level was determined at 15 min after intramuscular administration of 50 mg/kg in rats; assay type: ADME, organism-based; parameters: dose 50 mg/kg, route intramuscular; settings: rat, im, read-out: Serum level
How it was run: (§2)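 Dose 50 mg/kg in sterile water, iv or im, to Wistar rats 200-250 g, five per time point; killed at set intervals, blood centrifuged for serum. Antibiotic measured by agar diffusion on Nutrient Agar with E. coli ATCC 10536 (37 °C, 18 h), standards diluted in serum; detection limit 1 μg/mL. Mean ± SEM of five rats.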

[15] = Serum level was determined at 240 min after intramuscular administration of 50 mg/kg in rats; assay type: ADME, organism-based; parameters: dose 50 mg/kg, route intramuscular; settings: rat, im, read-out: Serum level; how it was run: as §2
[16] = Serum level was determined at 5 min after intramuscular administration of 50 mg/kg in rats; assay type: ADME, organism-based; parameters: dose 50 mg/kg, route intramuscular; settings: rat, im, read-out: Serum level; how it was run: as §2
[17] = Serum level was determined at 60 min after an intravenous administration of 50 mg/kg in rats; assay type: ADME, organism-based; parameters: dose 50 mg/kg, route intravenous; settings: rat, read-out: Serum level; how it was run: as §2
[18] = system: Alcaligenes; experiment: Geometrical average of minimum bactericidal concentration was determined in isosensitest broth against Alcaligenes; assay type: functional
[19] = system: Alcaligenes; experiment: Geometrical average of minimum inhibitory concentration was determined in isosensitest broth against Alcaligenes; assay type: functional
[20] = system: Enterobacter; experiment: Geometrical average of minimum bactericidal concentration was determined in isosensitest broth against Enterobacter; assay type: functional
[21] = system: Klebsiella; experiment: Geometrical average of minimum bactericidal concentration was determined in isosensitest broth against Klebsiella; assay type: functional
[22] = system: Klebsiella pneumoniae; experiment: Minimum inhibitory concentration against Klebsiella pneumoniae 102; assay type: functional
[23] = system: Neisseria perflava; experiment: Geometrical average of minimum bactericidal concentration was determined in isosensitest broth against Neisseria perfl (1); assay type: functional
[24] = system: Proteus; experiment: Geometrical average of minimum bactericidal concentration was determined in isosensitest broth against Proteus; assay type: functional, Proteus sp.
[25] = system: Salmonella typhimurium; experiment: In vivo protective dose was determined in infected swiss mice (120/strain) infected ip with Salmonella Typhimurium T.O. with an inoculum size-0.5 mL of 10 E6 CFU/mL of suspension. Activity in range of 5.47-15.81; assay type: functional, Salmonella enterica subsp. enterica serovar Typhimurium; settings: Salmonella enterica
[26] = system: Staphylococcus aureus; experiment: Geometrical average of minimum inhibitory concentration was determined in isosensitest broth against Staphylococcus (P); assay type: functional
[27] = system: Serratia; experiment: Geometrical average of minimum inhibitory concentration was determined in isosensitest broth against Serratia; assay type: functional
[28] = Distribution (50 mg/kg) was determined in lung 5 min after intramuscular administration; assay type: ADME, organism-based; settings: im, read-out: Tissue distribution; how it was run: as §1
[29] = Distribution (50 mg/kg) was determined in liver 30 min after intramuscular administration; assay type: ADME, organism-based; settings: im, read-out: Tissue distribution; how it was run: as §1

Compound `Cn1nnnc1SCC1=C(C(=O)O)N2C(=O)[C@@H](NC(=O)/C(=N/N)c3csc(N)n3)[C@H]2SC1` has a concentration at 0.25 h [1] of 50600 ng/g, a concentration at 5 min [2] of 6420 ng/g and a concentration at 1 h [3] of 22900 ng/g. The concentration at 2 h [4] was 5270 ng/g, the concentration at 0.5 h [5] was 18800 ng/g and the Tissue distribution [6] was “Undetectable”. For the same compound, the concentration at 1 h [7] was 15100 ng/g, the concentration at 2 h [8] was at most 5000 ng/g and the Tissue distribution [9] was “Undetectable”. The concentration at 0.25 h [10] was 10700 ng/g, the concentration at 0.25 h [11] was 17500 ng/g and the concentration at 5 min [12] was 26400 ng/g. It also gave a concentration at 1 h [13] of 7660 ng/g, a concentration at 0.25 h [14] of 86.2 µg/mL and a concentration at 4 h [15] of 10.2 µg/mL. For the same compound, the concentration at 5 min [16] was 34.6 µg/mL, the concentration at 1 h [17] was 52.5 µg/mL and the MBC [18] was 12.5 mg/L (≈ 25.2 µM). For the same compound, the MIC [19] was 8.83 mg/L (≈ 17.8 µM), the MBC [20] was 3.12 mg/L (≈ 6.28 µM) and the MBC [21] was 2.78 mg/L (≈ 5.6 µM). The MIC [22] was 1.56 mg/L (≈ 3.14 µM), the MBC [23] was under 0.09 mg/L and the MBC [24] was 2.45 mg/L (≈ 4.93 µM). The ED50 [25] was 9.3 mg/kg, the MIC [26] was 35.3 mg/L (≈ 71.1 µM) and the MIC [27] was 1.75 mg/L (≈ 3.52 µM). For the same compound, the concentration at 5 min [28] was at most 5000 ng/g and the concentration at 0.5 h [29] was 22100 ng/g.
